Measurements from article PMC6072253 (ACS Omega, 2018).
In brackets after ≈: the same amount, converted by molar mass. Several values for one entry are separate records, joined by “and”; a condition that tells them apart may be missing. Identical values can stand only once.

Assays:
[1] = successive pKa of the acid itself; no reference given; cited from earlier work
[2] = thermodynamic equilibrium solubility in water; type: physicochemical; conditions: 25 °C, 24 h
How it was run: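 Excess solid was added to water, vortexed for 5 min, then shaken at 300 rpm and 25 °C for 24 h. After centrifugation (14 000 rpm, 10 min), the supernatant was quantified by reversed-phase C18 HPLC. Elution used a methanol/0.1% formic acid gradient with photodiode detection and a 37 °C column. Calibration covered 5–160 μg/mL.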

[3] = solubility in reaction solvents for scale-up; type: physicochemical
[4] = moisture content by loss on drying; type: physicochemical; conditions: at the end of 6 months
[5] = in vitro dissolution under sink conditions; type: physicochemical
How it was run: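 Samples (1 mL) were taken at 15, 30, 60, 120, 240 and 360 min and replaced with fresh prewarmed medium. Samples were filtered (0.45 μm PVDF), diluted in methanol and quantified by HPLC. Runs were in triplicate. AUC0–t was obtained by the trapezoidal rule to the last time point.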

Cdk-2/A = Cdk-2/A (Homo sapiens, UniProt P24941); test: Cdk-2/A radioactive; type: biochemical; conditions: read-out: % inhibition (±SD) Cdk-2/A, 500 nM
How it was run: (§1)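 Radioactive filter-binding kinase assay using 33P-ATP, run at an external kinase-profiling centre, with the test compound at 500 nM. Enzyme activity remaining was expressed as a percentage of control, and % inhibition was calculated as 100 − % enzyme activity.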

Cdk-9/T1 = Cdk-9/T1 (Homo sapiens, UniProt P50750); test: Cdk-9/T1 radioactive; type: biochemical; conditions: read-out: % inhibition (±SD) Cdk-9/T1, 500 nM
How it was run: as §1

[6] = oral pharmacokinetics in BALB/c mice; type: in vivo; conditions: 50 mg/kg
How it was run: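 Male BALB/c mice aged 8–13 weeks received a single oral dose of 50 mg/kg in 1% v/v Tween 80 + 0.5% w/v sodium CMC. Retro-orbital blood was collected into K2EDTA (n = 3/time point) at 0.25–24 h. Plasma was prepared within 30 min and stored below −60 °C. Plasma was analysed by LC-MS/MS (LLOQ 5.05 ng/mL), and parameters were derived by noncompartmental analysis.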

Cdk-9 = conditions: read-out: Cdk-9 IC50; cited from earlier work

Chain of Cdk-9/T1 (P50750 whole entry): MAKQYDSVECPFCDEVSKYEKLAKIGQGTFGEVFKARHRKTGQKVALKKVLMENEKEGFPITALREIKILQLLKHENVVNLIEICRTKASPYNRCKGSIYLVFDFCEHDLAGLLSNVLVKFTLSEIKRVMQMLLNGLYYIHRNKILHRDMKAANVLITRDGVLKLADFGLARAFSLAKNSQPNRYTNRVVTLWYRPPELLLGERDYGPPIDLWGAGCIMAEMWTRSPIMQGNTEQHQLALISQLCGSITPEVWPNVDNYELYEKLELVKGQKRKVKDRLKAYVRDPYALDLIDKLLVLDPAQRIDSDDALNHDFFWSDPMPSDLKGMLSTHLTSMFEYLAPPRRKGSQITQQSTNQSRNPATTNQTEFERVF
Chain of Cdk-9/T1 (O60563 whole entry partner): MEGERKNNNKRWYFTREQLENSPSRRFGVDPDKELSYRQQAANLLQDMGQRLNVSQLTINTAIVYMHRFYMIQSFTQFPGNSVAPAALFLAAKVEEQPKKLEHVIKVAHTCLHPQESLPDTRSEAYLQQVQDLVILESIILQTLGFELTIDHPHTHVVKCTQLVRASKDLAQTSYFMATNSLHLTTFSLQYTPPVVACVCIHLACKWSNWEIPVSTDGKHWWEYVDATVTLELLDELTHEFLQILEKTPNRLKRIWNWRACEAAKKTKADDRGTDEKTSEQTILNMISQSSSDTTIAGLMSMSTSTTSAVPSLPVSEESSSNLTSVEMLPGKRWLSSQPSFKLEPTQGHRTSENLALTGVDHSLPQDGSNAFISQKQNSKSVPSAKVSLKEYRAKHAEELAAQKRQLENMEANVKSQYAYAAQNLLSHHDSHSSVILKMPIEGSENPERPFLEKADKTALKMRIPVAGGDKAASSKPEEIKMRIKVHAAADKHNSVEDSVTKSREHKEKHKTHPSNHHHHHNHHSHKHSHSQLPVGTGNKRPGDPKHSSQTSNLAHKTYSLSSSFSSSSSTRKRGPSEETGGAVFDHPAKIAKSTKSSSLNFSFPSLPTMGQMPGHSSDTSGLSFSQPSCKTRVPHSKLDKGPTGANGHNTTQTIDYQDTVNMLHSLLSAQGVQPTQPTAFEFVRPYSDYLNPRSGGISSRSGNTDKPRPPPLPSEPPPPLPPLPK

Row | Structure (SMILES) | pKa values of counterions [1] | thermodynamic equilibrium solubility in water [2] | solubility in methanol [3] | solubility ([3]; methanol, solubility in methanol) | % moisture content [4] | % drug dissolved in HCl buffer (pH 1.2) at 30 min ([5]; HCl buffer pH 1.2, 0.25% SLS, 30 min) | AUC0–t (mean ± SEM), dissolution in HCl buffer (pH 1.2) ([5]; HCl buffer pH 1.2, 0.25% w/v SLS) | dissolution in phosphate buffer (pH 6.8) at the end of 60 min ([5]; phosphate buffer pH 6.8, 0.25% SLS, 60 min) | AUC0–t (mean ± SEM), dissolution in phosphate buffer (pH 6.8) ([5]; phosphate buffer pH 6.8, 0.25% w/v SLS) | AUC0–t (mean ± SEM), dissolution in water ([5]; water, 0.25% w/v SLS) | dissolution in water at the end of 120 min ([5]; water, 0.25% w/v SLS, 37 °C, 120 min) | inhibition at 0.5 µM (Cdk-2/A) | inhibition at 0.5 µM (Cdk-9/T1) | T1/2 [6] | AUC(0-t) ([6]; male, BALB/c, mouse, plasma, po, AUC0–t) | Cmax ([6]; male, BALB/c, mouse, plasma, po, Cmax) | Tmax ([6]; male, BALB/c, mouse, plasma, po, Tmax) | IC50 (Cdk-9)
1 | Nc1ccc(C(=O)O)cc1 [4-aminobenzoic acid] | 2.38 | – | – | – | – | – | – | – | – | – | – | – | – | – | – | – | – | –
2 | O=C(O)CC(O)(CC(=O)O)C(=O)O [citric acid] | 3.73 | – | – | – | – | – | – | – | – | – | – | – | – | – | – | – | – | –
3 | CN1CC[C@H](c2c(O)cc(O)c3c(=O)cc(/C=C/c4c(Cl)cccc4Cl)oc23)[C@H](O)C1 [IIIM-290, 2-((E)-2,6-Dichlorostyryl)-5,7-dihydroxy-8-((3S,4R)-3-hydroxy-1-methylpiperidin-4-yl)-4H-chromen-4-one] | – | ~8.6 µg/mL and 8.61 ± 1.8 µg/mL | 0.5 mg/mL (≈ 1080 µM) | ~500 µg/mL (≈ 1080 µM) | 3.5 % w/w | 83% | 2102.46 ± 80.09 μg/mL min | 63% | 4898.69 ± 317.03 μg/mL min | 3557.23 ± 247.03 µg·min/mL | 49 % w/v | 90 ± 0.2% | 94 ± 0.8% | 1.92 h | 2570 ng·h/mL | 656 ng/mL | 1 h | 1.9 nM
